Laboratory results from ChEMBL document CHEMBL1140925, “Nuclear factor-kappaB mediated inhibition of cytokine production by imidazoline scaffolds” (J Med Chem, 2009).

What was measured:
HeLa [1] = assay: Cell cycle arrest in TNF-alpha-stimulated human HeLa cells transfected with NFkappaB-Luc assessed as accumulation at diploid G2 phase at 5 uM after 8 hrs by propidium iodide-based flow cytometry; type: functional
Method in brief: (§1)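 HeLa NF-κB-luc cells (stable, hygromycin-selected) were treated with vehicle (1% DMSO) or compound at 40–0.2 µM final for 8 h at 37 °C, 5% CO2. Adherent cells were trypsinized, resuspended in PBS/50% FBS, fixed overnight in 70% ice-cold ethanol and washed with cold PBS/10% FBS, then analysed for cell cycle by flow cytometry.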

HeLa [2] = assay: Cell cycle arrest in TNF-alpha-stimulated human HeLa cells transfected with NFkappaB-Luc assessed as accumulation at diploid G1 phase at 0.05 uM after 8 hrs by propidium iodide-based flow cytometry; type: functional
[3] = Cytotoxicity against human whole blood IL-1-beta-stimulated lymphocytes assessed as survival cell count in millions at 1 uM by trypan blue staining based hemocytometer
HeLa [4] = assay: Cell cycle arrest in human HeLa cells transfected with NFkappaB-Luc assessed as accumulation at S phase at 20 uM after 8 hrs by propidium iodide-based flow cytometry; type: functional; method in brief: as §1
Blood = assay: Antiinflammatory activity in human whole blood assessed as inhibition of IL-1-beta-induced IL6 production after 18 hrs by ELISA; type: functional, tissue-based
Method in brief: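 Human blood from donors with white count in the normal range, diluted 1:10 in RPMI-1640 with 10% FBS, penicillin and streptomycin. Aliquots were preincubated with vehicle (0.1% DMSO final) or compound at 10, 3, 1, 0.3 or 0.1 µM final for 2 h at 37 °C, 5% CO2. IL-1β (200 U/mL) was then added for 18 h, and plasma was collected and frozen. Cytokine was measured by ELISA.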

HeLa [5] = assay: Cell cycle arrest in TNF-alpha-stimulated human HeLa cells transfected with NFkappaB-Luc assessed as accumulation at S phase at 5 uM after 8 hrs by propidium iodide-based flow cytometry; type: functional; method in brief: as §1
HeLa [6] = assay: Cell cycle arrest in TNF-alpha-stimulated human HeLa cells transfected with NFkappaB-Luc assessed as accumulation at S phase at 0.5 uM after 8 hrs by propidium iodide-based flow cytometry; type: functional; method in brief: as §1
HeLa [7] = assay: Cell cycle arrest in TNF-alpha-stimulated human HeLa cells transfected with NFkappaB-Luc assessed as accumulation at diploid G1 phase at 20 uM after 8 hrs by propidium iodide-based flow cytometry; type: functional; method in brief: as §1
HeLa [8] = assay: Cell cycle arrest in TNF-alpha-stimulated human HeLa cells transfected with NFkappaB-Luc assessed as accumulation at G2/G1 phase at 0.5 uM after 8 hrs by propidium iodide-based flow cytometry; type: functional; method in brief: as §1
HeLa [9] = assay: Cell cycle arrest in TNF-alpha-stimulated human HeLa cells transfected with NFkappaB-Luc assessed as accumulation at diploid G1 phase at 0.5 uM after 8 hrs by propidium iodide-based flow cytometry; type: functional; method in brief: as §1
HeLa [10] = assay: Effect on cell cycle arrest in TNF-alpha-stimulated human HeLa cells assessed as cell debris level at 0.1 uM after 8 hrs by propidium iodide-based flow cytometry; type: functional
HeLa [11] = assay: Cell cycle arrest in TNF-alpha-stimulated human HeLa cells transfected with NFkappaB-Luc assessed as accumulation at diploid G2 phase at 0.1 uM after 8 hrs by propidium iodide-based flow cytometry; type: functional
HeLa [12] = assay: Cell cycle arrest in TNF-alpha-stimulated human HeLa cells transfected with NFkappaB-Luc assessed as accumulation at diploid stage at 0.05 uM after 8 hrs by propidium iodide-based flow cytometry; type: functional
HeLa [13] = assay: Cell cycle arrest in TNF-alpha-stimulated human HeLa cells transfected with NFkappaB-Luc assessed as accumulation at S phase at 0.05 uM after 8 hrs by propidium iodide-based flow cytometry; type: functional
HeLa [14] = assay: Cell cycle arrest in TNF-alpha-stimulated human HeLa cells transfected with NFkappaB-Luc assessed as accumulation at G2/G1 phase at 5 uM after 8 hrs by propidium iodide-based flow cytometry; type: functional; method in brief: as §1
HeLa [15] = assay: Effect on cell cycle arrest in human HeLa cells assessed as cell aggregate level at 20 uM after 8 hrs by propidium iodide-based flow cytometry; type: functional
Method in brief: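 Cells were exposed to vehicle (1% DMSO) or compound for 8 h at 37 °C, 5% CO₂. They were then trypsinized, resuspended in PBS with 50% FBS, fixed overnight in ice-cold 70% ethanol, and washed twice with ice-cold PBS containing 10% FBS before flow cytometric cell-cycle analysis.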

HeLa [16] = assay: Cell cycle arrest in TNF-alpha-stimulated human HeLa cells transfected with NFkappaB-Luc assessed as accumulation at diploid G1 phase at 5 uM after 8 hrs by propidium iodide-based flow cytometry; type: functional; method in brief: as §1
HeLa [17] = assay: Cell cycle arrest in human HeLa cells transfected with NFkappaB-Luc assessed as accumulation at diploid G2 phase at 20 uM after 8 hrs by propidium iodide-based flow cytometry; type: functional; method in brief: as §1
HeLa [18] = assay: Cell cycle arrest in TNF-alpha-stimulated human HeLa cells transfected with NFkappaB-Luc assessed as accumulation at diploid stage at 10 uM after 8 hrs by propidium iodide-based flow cytometry; type: functional; method in brief: as §1
HeLa [19] = assay: Cell cycle arrest in TNF-alpha-stimulated human HeLa cells transfected with NFkappaB-Luc assessed as accumulation at diploid G1 phase at 10 uM after 8 hrs by propidium iodide-based flow cytometry; type: functional; method in brief: as §1
HeLa [20] = assay: Effect on cell cycle arrest in TNF-alpha-stimulated human HeLa cells assessed as cell aggregate level at 0.5 uM after 8 hrs by propidium iodide-based flow cytometry; type: functional
HeLa [21] = assay: Cell cycle arrest in TNF-alpha-stimulated human HeLa cells transfected with NFkappaB-Luc assessed as accumulation at diploid stage at 5 uM after 8 hrs by propidium iodide-based flow cytometry; type: functional; method in brief: as §1
HeLa [22] = assay: Cell cycle arrest in TNF-alpha-stimulated human HeLa cells transfected with NFkappaB-Luc assessed as accumulation at S phase at 0.1 uM after 8 hrs by propidium iodide-based flow cytometry; type: functional
HeLa [23] = assay: Effect on cell cycle arrest in TNF-alpha-stimulated human HeLa cells assessed as cell debris level at 0.05 uM after 8 hrs by propidium iodide-based flow cytometry; type: functional
HeLa [24] = assay: Effect on cell cycle arrest in TNF-alpha-stimulated human HeLa cells assessed as cell debris level at 20 uM after 8 hrs by propidium iodide-based flow cytometry; type: functional
HeLa [25] = assay: Cell cycle arrest in TNF-alpha-stimulated human HeLa cells transfected with NFkappaB-Luc assessed as accumulation at G2/G1 phase at 20 uM after 8 hrs by propidium iodide-based flow cytometry; type: functional; method in brief: as §1
HeLa [26] = assay: Cell cycle arrest in TNF-alpha-stimulated human HeLa cells transfected with NFkappaB-Luc assessed as accumulation at diploid G2 phase at 0.05 uM after 8 hrs by propidium iodide-based flow cytometry; type: functional
HeLa [27] = assay: Cell cycle arrest in TNF-alpha-stimulated human HeLa cells transfected with NFkappaB-Luc assessed as accumulation at G2/G1 phase at 0.1 uM after 8 hrs by propidium iodide-based flow cytometry; type: functional
HeLa [28] = assay: Effect on cell cycle arrest in TNF-alpha-stimulated human HeLa cells assessed as cell aggregate level at 20 uM after 8 hrs by propidium iodide-based flow cytometry; type: functional
HeLa [29] = assay: Cell cycle arrest in human HeLa cells transfected with NFkappaB-Luc assessed as accumulation at diploid stage at 20 uM after 8 hrs by propidium iodide-based flow cytometry; type: functional; method in brief: as §1
HeLa [30] = assay: Effect on cell cycle arrest in TNF-alpha-stimulated human HeLa cells assessed as cell aggregate level at 0.1 uM after 8 hrs by propidium iodide-based flow cytometry; type: functional

CCOC(=O)[C@]1(c2ccccc2)N=C(c2ccccc2)N(Cc2ccccc2)[C@@H]1c1ccccc1 (racemic)
Activity (HeLa [1]): 13.84%
Activity (HeLa [2]): 64.3%
Activity [3]: 1.42 mL⁻¹
Activity (HeLa [4]): 21.48%
EC50 (Blood): 1830 nM
Activity (HeLa [5]): 19.8%
Activity (HeLa [6]): 22.52%
Activity (HeLa [7]): 65.96%
Ratio (HeLa [8]): 1.91
Activity (HeLa [9]): 64.08%
Activity (HeLa [10]): 2%
Activity (HeLa [11]): 14.03%
Activity (HeLa [12]): 100%
Activity (HeLa [13]): 22.8%
Ratio (HeLa [14]): 1.91
Activity (HeLa [15]): 0%
Activity (HeLa [16]): 66.37%
Activity (HeLa [17]): 13.33%
Activity (HeLa [18]): 100%
Activity (HeLa [19]): 68.19%
Activity (HeLa [20]): 0%
Activity (HeLa [21]): 100%
Activity (HeLa [22]): 21.47%
Activity (HeLa [23]): 2.47%
Activity (HeLa [24]): 14.57%
Ratio (HeLa [25]): 1.9
Activity (HeLa [26]): 12.9%
Ratio (HeLa [27]): 1.92
Activity (HeLa [28]): 0%
Activity (HeLa [29]): 100%
Activity (HeLa [30]): 0%
